# Only some compounds are listed: those with a hit (about 1.9% of all), similar ones and a draw of the others.
# HCV NS3 hel inh: HCV NS3 helicase inhibition; NS3 helicase DNA unwinding, Cy5 molecular beacon fluorescence; inhibition, % at 10.9 µM; 290,000 compounds, 0.56% hits;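 active = inhibition above the mean of all tested compounds plus 3 SD, set per campaign, cut at about 35% in these data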
#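 Assay system: hepatitis C virus NS3 helicase domain fragment enzyme. Also added: annealed dual-labelled DNA beacon duplex, ATP-started. Timing: 1 h reaction at 25 °C, ATP-initiated. Technique: Cy5 fluorescence at 0 and 60 min, beacon hairpin quenching. Evaluation: % inhibition of unwinding. Replication: one well per compound.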
# PP1 inh: counter-screen for PP5 inhibitors: inhibitors of human PP1-alpha; P62136; purified PP1alpha, OMFP fluorescence; inhibition, % at 6.7 µM; 320,000 compounds, 0.9% hits;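 active = inhibition above the mean inhibition of all tested compounds plus 3 SD, computed separately for each screening campaign, cut at about 15% in these data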
# DNA FID counter: fluorescent intercalator displacement, NS3 helicase counter-screen. 290,000 compounds, 0.17% hits. DNA fluorescent intercalator displacement, fluorescence. inhibition, % at 7.9 µM. AID 1845; in the data active = inhibition above about 37%;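 note: higher means more ethidium bromide displaced from hairpin DNA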
# PP5 inh: inhibitors of human protein phosphatase 5 (PP5); P53041; purified PP5c, OMFP substrate fluorescence; inhibition, % at 6.7 µM; 320,000 compounds, 0.18% hits; AID 1987;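 active = inhibition above the campaign's mean inhibition across all tested compounds plus 3 SD, cut at about 9.5% in these data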
# Target sequence (P53041 whole entry, looked up): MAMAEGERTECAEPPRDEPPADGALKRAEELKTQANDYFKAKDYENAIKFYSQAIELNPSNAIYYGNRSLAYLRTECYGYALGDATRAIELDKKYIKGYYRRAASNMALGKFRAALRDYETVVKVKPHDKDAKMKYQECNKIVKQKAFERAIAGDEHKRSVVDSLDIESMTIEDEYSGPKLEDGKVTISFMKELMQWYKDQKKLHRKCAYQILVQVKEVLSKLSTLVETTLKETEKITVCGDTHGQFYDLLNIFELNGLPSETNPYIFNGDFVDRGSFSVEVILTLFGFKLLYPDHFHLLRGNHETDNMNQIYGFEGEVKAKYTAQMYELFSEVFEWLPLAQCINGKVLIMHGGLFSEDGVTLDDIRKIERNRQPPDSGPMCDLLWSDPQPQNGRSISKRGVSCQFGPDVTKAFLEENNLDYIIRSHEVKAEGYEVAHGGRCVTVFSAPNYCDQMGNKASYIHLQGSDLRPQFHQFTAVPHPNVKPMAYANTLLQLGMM
# HIF act: HIF pathway transcriptional activation; 300,000 compounds, 0.32% hits; U2OS HRE-luciferase reporter, luminescence; normalized: DMSO 0%, desferrioxamine 100%; activation, % at 7.5 µM (by protocol);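 active = mean activation of at least 10% of the iron chelator positive control signal, with at least half of replicates also reaching 10%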
# PP1 inh confirm: human PP1 phosphatase inhibition, confirmation | shares compounds with PP1 inh | purified PP1alpha, OMFP substrate fluorescence | inhibition, % at 6.7 µM | 1,900 compounds, 52% hits;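 active = mean PP1 inhibition above a set limit taken from the earlier primary screen, cut at about 15% in these data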
# PP5 counter: counter-screen for PP1 inhibitors: human PP5 phosphatase inhibition. shares compounds with PP1 inh. purified PP5c, OMFP fluorescence. inhibition, % at 6.7 µM. 1,900 compounds, 4% hits. AID 2360;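 active = mean PP5 inhibition over triplicate wells above about 9.5% taken from the earlier PP1 screen, limit read from the data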
# Numbers stand for hits; i = inactive; nt = no result shown.
SMILES,HCV NS3 hel inh,PP1 inh,DNA FID counter,PP5 inh,HIF act,PP1 inh confirm,PP5 counter
COc1cc(/C=C(/NC(C)=O)C(=O)O)cc(Cl)c1OCc1ccc(Br)cc1,i,i,i,i,i,nt,nt
COc1ccc(-n2c(Cn3c(=O)sc4ccccc43)nnc2SCC(=O)N2CCCC2)cc1,i,38,i,i,nt,i,i
CC(=O)c1ccc(N2CCN(C(=O)c3ccc(Cn4c(=S)[nH]c5ccc(N6CCOCC6)cc5c4=O)cc3)CC2)cc1,i,45,i,i,i,29,i
Cc1noc(/C=C/c2ccco2)c1S(=O)(=O)N1CCC(C(=O)N(C)Cc2ccccc2)CC1,i,18.7,i,i,i,i,i
O=c1c(Cl)c(N/N=C/c2ccc(Cl)cc2)cnn1-c1ccccc1,i,29,i,i,i,21,i
COc1ccccc1N1CCN(C(=O)CSc2ncccc2-c2nc3ccccc3[nH]2)CC1,i,i,i,i,i,nt,nt
Cc1cc(C)c(NC(=O)CSc2nc3ccc(NC(=O)CSc4nnnn4Cc4ccccc4)cc3s2)c(C)c1,i,20,i,i,i,31,i
O=c1cc(CN2CCCc3ccccc32)nc2sccn12,i,i,i,i,i,nt,nt
NC(=O)CC(NC(=O)Cc1cccc2ccccc12)c1ccc(N2CCc3ccccc3C2)c([N+](=O)[O-])c1 (stereo not given),nt,18,nt,i,i,17,i
CCOc1cc2c3c(c1)C(C)=CC(C)(C)N3C(=O)C2=O,i,i,i,i,i,nt,nt
CN(C)c1cc(-c2ccc([N+](=O)[O-])cc2)oc(=O)c1Cl,i,i,i,i,i,nt,nt
O=C(NCc1cccnc1)c1sc2ccccc2c1Cl,i,i,i,i,i,nt,nt
COCCN(CCOC)S(=O)(=O)c1ccc(C(=O)Nc2nnc(C3CC3)o2)cc1,i,i,i,i,i,nt,nt
Cc1ccc(C)n1-c1ccc(-n2cnnn2)cc1,i,25,i,i,i,15,i
O=C(c1ccc([N+](=O)[O-])cc1)N1CCN(c2ncccn2)CC1,nt,i,nt,i,i,nt,nt
Cc1ccccc1OCC(=O)Nc1nc(-c2ccncc2)cs1,nt,i,nt,i,nt,nt,nt
CC1=NN(c2ccc([N+](=O)[O-])cc2)C(=O)/C1=C\N(C)C,i,i,i,i,i,nt,nt
NC(=O)CC(NC(=O)c1ccc(Br)cc1)c1ccc(NCCc2ccc(F)cc2)c([N+](=O)[O-])c1 (stereo not given),nt,25,nt,i,i,26,i
Cc1ccc(C)c(OCCn2cc(/C=C(/C#N)C(=O)NCC3CCCO3)c3ccccc32)c1 (stereo not given),i,52.8,i,i,i,i,i
CCOC(=O)c1cnc(-n2nc(C)cc2C)nc1NC1CCCCC1,i,55.2,i,i,i,53.9,i
CCOc1ccc(CN2CCNC(=O)C2CC(=O)NC2CCCCCC2)cc1 (stereo not given),i,17.8,i,i,i,i,i
CCOc1ccc(N2C(=O)S/C(=C\c3ccc(O)c(OC)c3)C2=O)cc1,i,i,i,i,i,nt,nt
O=c1cc(CN2CCc3ccccc32)nc2sccn12,i,24,i,i,i,31,i
Cc1ccc(CNC(=O)c2ccccc2NC(=O)CN2CC(C)OC(C)C2)cc1 (stereo not given),i,i,i,i,i,nt,nt
C=CCOC(=O)C(=O)/C=C/c1ccc2c(c1)Cc1ccccc1-2,i,21,i,i,i,18,i
SMILES,HCV NS3 hel inh,PP1 inh,DNA FID counter,PP5 inh,HIF act,PP1 inh confirm,PP5 counter
CCNC(=O)NC(=O)C(C)OC(=O)C1CCN(S(=O)(=O)c2ccccc2C(=O)OC)CC1 (stereo not given),i,i,i,i,i,nt,nt
O=C(COC(=O)c1cc(Cl)ccc1O)NCC1CCCO1 (stereo not given),nt,i,nt,i,i,nt,nt
O=C(Nc1ccc(N2CCCC2)cc1)c1ccc(Br)cc1,i,24,i,i,i,i,i
COC(=O)c1ccc2c(c1)C(C)(C)C(/C=C/c1ccccc1O)=[N+]2C,i,18.9,i,i,i,i,i
O=C(N/N=C/c1ccccn1)c1ccccc1,i,i,i,i,i,nt,nt
CN(C)CCCN(C(=O)c1cc(-c2cccs2)nc2ccccc12)c1nc2c(F)cccc2s1,i,i,i,i,i,nt,nt
CCOc1ccc(/C=C/c2[nH]c(=O)[nH]c(=O)c2[N+](=O)[O-])cc1,i,i,i,i,i,nt,nt
CCOc1ccc(-c2cc(C(=O)NCCCn3ccnc3)c3cc(Br)ccc3n2)cc1,i,21,i,i,i,i,i
Cc1cc(Nc2cccc(Cl)c2Cl)n2ncnc2n1,i,nt,i,nt,i,nt,nt
COc1ccc(S(=O)(=O)N2CCCC2CNC(=O)C(=O)NCc2ccccc2)cc1 (stereo not given),nt,33,nt,i,i,i,i
CCOc1ccc(Br)cc1S(=O)(=O)Nc1ccc(Cl)c(S(=O)(=O)N(CC)c2ccccc2)c1,i,i,i,i,i,nt,nt
CCC(C)C(NC(=O)/C(=C\c1ccccc1)NC(=O)c1ccc(OC)cc1)C(=O)O (stereo not given),i,i,i,i,i,nt,nt
O=C(CSc1ccc2nnc(-c3ccc(F)cc3)n2n1)N1CCCc2ccccc21,i,i,i,i,i,nt,nt
Cc1ccc(-n2nc3c(c2NC(=O)c2ccc4c(c2)OCO4)CS(=O)(=O)C3)c(C)c1,i,i,i,i,i,nt,nt
O=c1[nH]c(NNC(=S)NC2CCCCC2)nc2c1C1(CCCC1)Cc1ccccc1-2,i,19,i,i,i,i,i
Cc1c(C(C)C[C@H](C)O)oc(=O)c2c1Oc1c(C)c(C(C)C[C@H](C)O)oc(=O)c1C2 (stereo not given in full),nt,i,nt,i,nt,nt,nt
O=C1CNC(=S)N1c1nc2ccccc2s1,i,25,i,i,i,i,i
CCOc1ccc(S(=O)(=O)NCCCN2CCOCC2)cc1,i,23,i,i,i,i,i
O=P(O)(O)CP(=O)(O)O,i,25.3,i,i,i,37.9,i
O=C(N/N=C/c1ccc2c(c1)OCO2)c1ccc(NC(=O)c2ccc(F)cc2)cc1,i,19,i,i,i,30,i
CCOC(=O)c1cccnc1NC(=O)c1ccccc1,i,i,i,i,i,nt,nt
CSCCC(NC(=O)c1ccc([N+](=O)[O-])cc1Cl)C(=O)OCC(=O)NC(=O)CN1CCCC1=O (stereo not given),nt,39,nt,i,i,i,i
CCOc1ncccc1C(=O)OCC(=O)Nc1ccc(-c2nc3ccc(C)cc3s2)cc1,i,19,i,i,i,29,i
CCc1ccc(S(=O)(=O)/N=C2\C=C(Nc3ccc(C(=O)O)cc3)C(=O)c3ccccc32)cc1,i,15,i,11,i,16,44
CCOC(=O)N1CCN(C/C(Cl)=C/c2ccccc2)CC1,i,i,i,i,i,nt,nt
Cc1ccc(NC(=O)COC(=O)c2ccc3c(c2)NC(=O)C2CCCN32)cc1 (stereo not given),i,19,i,i,i,i,i
